The values below come from ChEMBL document CHEMBL1212900, “Falcipain inhibitors: optimization studies of the 2-pyrimidinecarbonitrile lead series” (J Med Chem, 2010).

In one assay the test system is Plasmodium falciparum. The experiment in a line: Antiplasmodial activity against Plasmodium falciparum W2 after 48 hrs. The format is functional, organism-based. The note with it: W2, 48 h. The essentials:
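W2 P. falciparum grown in human erythrocytes, 2% hematocrit, RPMI with 10% human serum or 0.5% AlbuMAX II; sorbitol-synchronized. Serial dilutions from DMSO stocks added at ring stage for 48 h, medium and drug renewed at 24 h. Cells fixed in 1% formaldehyde, stained with YOYO-1, parasitemia counted by flow cytometry; IC50 from percent parasitemia versus untreated controls.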

A short description of assay [1]: Inhibition of Plasmodium falciparum falcipain-3 expressed in Escherichia coli. The essentials:
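Refolded recombinant enzyme from E. coli, 2 nM, in 100 mM sodium acetate pH 5.5 with 500 μM CHAPS and 10 mM DTT, DMSO up to 1%. H-D-Val-Leu-Arg-AFC at 150 μM final. Reaction started by enzyme addition; fluorescence monitored 1 h at room temperature. IC50 derived from percent activity plotted against inhibitor concentration.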

Assay [2] is described as follows: Inhibition of Plasmodium falciparum falcipain-2 expressed in Escherichia coli. The essentials: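 Recombinant E. coli-expressed, refolded enzyme at 0.25 nM in 100 mM sodium acetate pH 5.5, 500 μM CHAPS, 10 mM DTT, DMSO ≤1%. Substrate H-D-Val-Leu-Arg-AFC at 30 μM final. Inhibitor dilutions mixed with substrate, enzyme added last; fluorescence followed 1 h at room temperature. IC50 from percent activity versus concentration.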

On to `CCC(CC)N(NC(=O)c1ccc(CN2CCN(C)CC2)cc1)c1nc(C#N)ncc1Br`, for which the IC50 with Plasmodium falciparum came out at 1.61 µM; in assay [1], 2.04 µM; in assay [2], 0.187 µM.

For the molecule `CN1CCN(Cc2ccc(C(=O)NN(CC3CCCO3)c3nc(C#N)ncc3Br)cc2)CC1` (stereo unspecified), the IC50 in the assay on Plasmodium falciparum came out at 1.88 µM; in assay [1], 0.099 µM; in assay [2] it was 0.014 µM.

On to `CC(=O)NC1CCC(N(NC(=O)c2ccc(CN3CCN(C)CC3)cc2)c2nc(C#N)ncc2Br)CC1` (stereo unspecified), for which the IC50 with Plasmodium falciparum was 1.31 µM; in assay [1], 0.088 µM; in assay [2], 0.008 µM.

Turning to `CC(C)CN(NC(=O)Cc1ccc(OCCN2CCOCC2)cc1)c1nc(C#N)ncc1Br`, the values for the IC50 (in the assay with Plasmodium falciparum; in assay [1]; in assay [2]) were 0.065 µM, 0.005 µM and 0.0007 µM, respectively.

In the case of `CC(C)CN(c1nc(C#N)ncc1Br)N(CCCN1CCN(C)CC1)C(=O)c1ccccc1`, the IC50 with Plasmodium falciparum worked out at 0.166 µM; in assay [1] it was 0.078 µM; in assay [2], 0.007 µM.

For `CN1CCN(Cc2ccc(C(=O)NN(CC3CCCC3)c3nc(C#N)ncc3Br)cc2)CC1`, the IC50 with Plasmodium falciparum stood at 0.033 µM; in assay [1], 0.006 µM; in assay [2], 0.0005 µM.

With `CCCC(CCC)CN(NC(=O)c1ccc(CN2CCN(C)CC2)cc1)c1nc(C#N)ncc1Br`, the values for the IC50 (in the assay with Plasmodium falciparum; in assay [1]; in assay [2]) were 1.2 µM, 0.802 µM and 0.081 µM, respectively.

Take `CCC(C)CN(NC(=O)c1ccc(CN2CCN(C)CC2)cc1)c1nc(C#N)ncc1Br` (stereo unspecified): the IC50 in the assay on Plasmodium falciparum was found to be 0.024 µM; in assay [1], 0.035 µM; in assay [2], 0.0009 µM.

Take `CC(C)CN(NC(=O)c1ccc(-c2ccc(CN3CCN(C)CC3)cc2)nc1)c1nc(C#N)ncc1Br`: the IC50 in the assay with Plasmodium falciparum was 0.016 µM; in assay [1], 0.026 µM; in assay [2], under 0.0005 µM.

Take `CN1CCN(Cc2ccc(C(=O)NN(CCc3ccccc3)c3nc(C#N)ncc3Br)cc2)CC1`: the IC50 with Plasmodium falciparum was 2.18 µM; in assay [1], 0.105 µM; in assay [2] it was 0.023 µM.

As to `CN1CCN(Cc2ccc(C(=O)NN(c3nc(C#N)ncc3Br)C3CCCC3)cc2)CC1`, the IC50 in the assay with Plasmodium falciparum was 0.024 µM; in assay [1], 0.011 µM; in assay [2], under 0.0005 µM.

`CC(C)N(NC(=O)c1ccc(CN2CCN(C)CC2)cc1)c1nc(C#N)ncc1Br`: the values for the IC50 (in the assay on Plasmodium falciparum; in assay [1]; in assay [2]) were 0.401 µM, 1.37 µM and 0.029 µM, respectively.

For `CN1CCN(Cc2ccc(C(=O)NN(CC(C)(C)C)c3nc(C#N)ncc3Br)cc2)CC1`, the IC50 in the assay with Plasmodium falciparum was 0.409 µM; in assay [1], 0.158 µM; in assay [2], 0.019 µM.

Take `CC1CCC(N(NC(=O)c2ccc(CN3CCN(C)CC3)cc2)c2nc(C#N)ncc2Br)C1` (stereo unspecified): the results for the IC50 (in the assay on Plasmodium falciparum; in assay [1]; in assay [2]) were 0.068 µM, 0.045 µM and 0.0009 µM, respectively.

For `CC(=O)N1CCC(N(NC(=O)c2ccc(CN3CCN(C)CC3)cc2)c2nc(C#N)ncc2Br)CC1`, the IC50 with Plasmodium falciparum was 0.028 µM; in assay [1] it was 0.026 µM; in assay [2] it was under 0.0005 µM.

As to `CCCN1CCN(Cc2ccc(CC(=O)NN(CC(C)C)c3nc(C#N)ncc3Br)cc2)CC1`, the IC50 stood at 0.018 µM in the assay with Plasmodium falciparum, 0.003 µM in assay [1] and 0.0002 µM in assay [2].

With `CC(C)CN(NC(=O)c1ccc(-c2cccc(CN3CCN(C)CC3)c2)nc1)c1nc(C#N)ncc1Br`, the values for the IC50 (in the assay with Plasmodium falciparum; in assay [1]; in assay [2]) were 0.022 µM, 0.038 µM and 0.0002 µM, respectively.

With `CN1CCN(Cc2ccc(C(=O)NN(CC3CCC3)c3nc(C#N)ncc3Br)cc2)CC1`, the IC50 with Plasmodium falciparum came to 0.438 µM; in assay [1], 0.111 µM; in assay [2] it was 0.003 µM.

In the case of `CC(C)CN(NC(=O)C(C)(C)c1ccc(OCCN2CCOCC2)cc1)c1nc(C#N)ncc1Cl`, the IC50 with Plasmodium falciparum came out at 0.806 µM; in assay [1], 0.018 µM; in assay [2], 0.004 µM.

On to `CC(C)CN(NC(=O)c1ccc(-c2ccc(CN3CCN(C)CC3)cc2)o1)c1nc(C#N)ncc1Br`, for which the concentration for half-maximal inhibition (IC50) in the assay on Plasmodium falciparum is 0.017 µM; in assay [1], 0.005 µM; in assay [2], under 0.0005 µM.

Consider `CC(C)CN(NC(=O)c1ccc(CN2CCN(C)CC2)s1)c1nc(C#N)ncc1Br`, for which the IC50 with Plasmodium falciparum came out at 0.01 µM; in assay [1], 0.012 µM; in assay [2], 0.0002 µM.

On to `CN1CCN(Cc2ccc(C(=O)NN(CC3CC3)c3nc(C#N)ncc3Br)cc2)CC1`, for which the IC50 in the assay with Plasmodium falciparum worked out at 1.08 µM; in assay [1], 0.33 µM; in assay [2] it was 0.005 µM.

Take `CCC(CC)CN(NC(=O)c1ccc(CN2CCN(C)CC2)cc1)c1nc(C#N)ncc1Br`: the IC50 in the assay on Plasmodium falciparum was found to be 0.194 µM; in assay [1], 0.044 µM; in assay [2], 0.002 µM.

`CC(C)CN(NC(=O)c1cncc(-c2ccc(CN3CCN(C)CC3)cc2)c1)c1nc(C#N)ncc1Br`: the values for the IC50 (in the assay on Plasmodium falciparum; in assay [1]; in assay [2]) were 0.001 µM, under 0.003 µM and under 0.0005 µM, respectively.

As to `CCCC(C)CN(NC(=O)c1ccc(CN2CCN(C)CC2)cc1)c1nc(C#N)ncc1Br` (stereo unspecified), the figures for the IC50 (with Plasmodium falciparum; in assay [1]; in assay [2]) were 0.272 µM, 0.052 µM and 0.002 µM, respectively.

`CN1CCN(Cc2ccc(C(=O)NN(c3nc(C#N)ncc3Br)C3CCCC3(C)C)cc2)CC1` (stereo unspecified): the IC50 in the assay on Plasmodium falciparum stood at 0.104 µM; in assay [1] it was 0.11 µM; in assay [2], 0.002 µM.

Consider `CC(C)CN(NC(=O)c1cc(CN2CCN(C)CC2)on1)c1nc(C#N)ncc1Br`, for which the results for the IC50 (in the assay with Plasmodium falciparum; in assay [1]; in assay [2]) were 0.033 µM, 0.046 µM and 0.001 µM, respectively.

Consider `CC(C)CN(c1nc(C#N)ncc1Br)N(CCCN1CCN(C)CC1)C(=O)Cc1ccccc1`, for which the IC50 in the assay on Plasmodium falciparum amounted to 0.214 µM; in assay [1] it was 0.027 µM; in assay [2], 0.006 µM.

Turning to `CN1CCN(Cc2ccc(C(=O)NN(c3nc(C#N)ncc3Br)C3CCC3)cc2)CC1`, the IC50 with Plasmodium falciparum amounted to 0.09 µM; in assay [1], 0.173 µM; in assay [2], 0.002 µM.

For the molecule `CCCN1CCN(Cc2ccc(CC(=O)NN(CC(C)C)c3nc(C#N)ncc3Cl)cc2)CC1`, the IC50 in the assay with Plasmodium falciparum worked out at 0.041 µM; in assay [1], 0.006 µM; in assay [2], 0.0007 µM.

For `CN1CCN(Cc2ccc(C(=O)NN(Cc3ccoc3)c3nc(C#N)ncc3Br)cc2)CC1`, the IC50 in the assay on Plasmodium falciparum amounted to 0.333 µM; in assay [1] it was 0.133 µM; in assay [2] it was 0.002 µM.

In the case of `CC(C)CN(NC(=O)c1ccc(CN2CCN(C)CC2)o1)c1nc(C#N)ncc1Br`, the results for the IC50 (in the assay on Plasmodium falciparum; in assay [1]; in assay [2]) were 0.021 µM, 0.012 µM and 0.0007 µM, respectively.
